# From ChEMBL document CHEMBL1157364, “Rapamycin reduces CCR5 density levels on CD4 T cells, and this effect results in potentiation of enfuvirtide (T-20) against R5 strains of human immunodeficiency virus type 1 in vitro” (Antimicrob Agents Chemother, 2007)
# The source made the active and inactive calls. No cut-off for these calls is given here.
# Experiments:
# PBMC [1] = assay: Reduction of CCR5 density on human sPBMC at 0.1 to 1 nM after 6 days by quantitative fluorescence-activated cell sorting; type: functional, cell-based
# Outline: (§1)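 PBMCs cultured 6 days with IL-2 and RAPA. Blocked 30 min at room temperature (PBS with 2% human serum, 5% horse serum, 0.1% azide), then stained 30 min with PE antibodies. Surface molecules per cell from FL-2 by Quantibrite-PE bead regression, PE/antibody ratio 1:1. Means ± SD from seven donors; Student's t test versus untreated.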
# PBMC [2] = assay: Reduction of CXCR4 density on human PBMC at 0.1 to 1 nM after 6 days by quantitative fluorescence-activated cell sorting; type: functional, cell-based; outline: as §1
# PBMC [3] = assay: Reduction of CD4 density on human PBMC at 1 nM after 6 days by quantitative fluorescence-activated cell sorting; type: functional; set-up: scale not given: the % may be the effect or the level left; outline: as §1
# [4] = test system: Human immunodeficiency virus 1; assay: Antiviral activity against HIV1 ADA in human PBMC assessed as reduction of p24 antigen levels after 4 days of infection; type: functional, organism-based
# Outline: (§2)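 PBMCs cultured 6 days with IL-2 (100 U/ml) plus RAPA, then exposed 2 h to HIV-1 ADA (R5) or IIIb (X4) at MOI 0.001, washed three times with PBS, and kept in IL-2 medium with drugs. p24 in supernatant by ELISA on day 4 after infection. Means ± SD of independent experiments.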
# [5] = test system: Human immunodeficiency virus 1; assay: Antiviral activity against HIV1 R5 assessed as inhibition of cell-cell fusion between R5-envelope expressing HEK293T cells and CD8 depleted human PBMCs pretreated for 6 days; type: functional, organism-based; conditions: Human immunodeficiency virus 1, R5, HEK-293T
# Outline: (§3)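 Target cells were CD8-depleted PBMCs pretreated 6 days with RAPA and labeled with calcein-AM. Effectors were 293T cells transfected with JRFL (R5) or HXB2 (X4) Env plus Rev, loaded with CMTMR on day 2. Cells cocultured 1:3 ± T-20 for 2.5 h at 37°C in HEPES-DMEM pH 7.2 with BSA 1 mg/ml. Double-positive cells scored by microscopy, ≥100 cells, normalized to no-T-20 fusion. EC50 from F = 100/(1 + Ci/EC50).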
# [6] = test system: Human immunodeficiency virus 1; assay: Antiviral activity against HIV1 X4 assessed as inhibition of cell-cell fusion between X4-envelope expressing HEK293T cells and CD8 depleted human PBMCs pretreated for 6 days; type: functional, organism-based; conditions: Human immunodeficiency virus 1, X4, HEK-293T; outline: as §3
# [7] = test system: Human immunodeficiency virus 1; assay: Antiviral activity against HIV1 ADA in human PBMC assessed as reduction of p24 antigen levels; type: functional, organism-based; conditions: Human immunodeficiency virus 1, ADA; outline: as §2
# [8] = test system: Human immunodeficiency virus 1; assay: Antiviral activity against HIV1 R5 in human PBMC assessed as fractional inhibition of viral replication at 0.125 nM; type: functional
# Outline: (§4)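 Fixed-ratio combination in PBMC p24 infectivity assays (RAPA pretreatment, MOI 0.001, p24 ELISA day 4). Each drug tested alone in twofold dilutions, RAPA 0.125–2 nM and T-20 2.5–40 nM, and in a 1/20 RAPA/T-20 molar ratio. Median-effect (Chou) analysis gave Dm, m, r, combination index and dose reduction index.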
# [9] = test system: Human immunodeficiency virus 1; assay: Antiviral activity against HIV1 R5 in human PBMC assessed as fractional inhibition of viral replication at 0.250 nM; type: functional; outline: as §4
# [10] = test system: Human immunodeficiency virus 1; assay: Antiviral activity against HIV1 R5 in human PBMC assessed as fractional inhibition of viral replication at 0.5 nM; type: functional; outline: as §4
# [11] = test system: Human immunodeficiency virus 1; assay: Antiviral activity against HIV1 R5 in human PBMC assessed as fractional inhibition of viral replication at 1 nM; type: functional; outline: as §4
# [12] = test system: Human immunodeficiency virus 1; assay: Antiviral activity against HIV1 R5 in human PBMC assessed as fractional inhibition of viral replication at 2 nM; type: functional; outline: as §4
# [13] = test system: Human immunodeficiency virus 1; assay: Antiviral activity against HIV1 R5 in human PBMC assessed as fractional inhibition of viral replication; type: functional, organism-based; conditions: Human immunodeficiency virus 1, R5; outline: as §4
# PBMC [14] = assay: Effect on cell viability of human PBMC at 0.03 to 1 nM after 14 days by trypan blue staining; type: cell-based; conditions: 336 h, 0.001 µM
# Outline: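 PBMCs cultured with IL-2 and RAPA for 14 days; viability by trypan blue staining. Means ± SD from seven donors.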
# PBMC [15] = assay: Effect on cell viability of human PBMC pretreated for 14 days by trypan blue staining; conditions: 336 h
# [16] = test system: Human immunodeficiency virus 1; assay: Antiviral activity against HIV1 X4 in human PBMC assessed as reduction of p24 antigen levels; type: functional, organism-based; conditions: Human immunodeficiency virus 1, X4; outline: as §2
# [17] = test system: Human immunodeficiency virus 1; assay: Antiviral activity against HIV1 R5 in human PBMC assessed as fractional inhibition of viral replication at 2.5 nM; type: functional; outline: as §4
# [18] = test system: Human immunodeficiency virus 1; assay: Antiviral activity against HIV1 R5 in human PBMC assessed as fractional inhibition of viral replication at 5 nM; type: functional; outline: as §4
# [19] = test system: Human immunodeficiency virus 1; assay: Antiviral activity against HIV1 R5 in human PBMC assessed as fractional inhibition of viral replication at 10 nM; type: functional; outline: as §4
# [20] = test system: Human immunodeficiency virus 1; assay: Antiviral activity against HIV1 R5 in human PBMC assessed as fractional inhibition of viral replication at 20 nM; type: functional; outline: as §4
# [21] = test system: Human immunodeficiency virus 1; assay: Antiviral activity against HIV1 R5 in human PBMC assessed as fractional inhibition of viral replication at 40 nM; type: functional; outline: as §4
molecule,measurement,setting,value
CO[C@H]1C[C@@H]2CC[C@@H](C)[C@@](O)(O2)C(=O)C(=O)N2CCCC[C@H]2C(=O)O[C@H]([C@H](C)C[C@@H]2CC[C@@H](O)[C@H](OC)C2)CC(=O)[C@H](C)/C=C(\C)[C@@H](O)[C@@H](OC)C(=O)[C@H](C)C[C@H](C)/C=C/C=C/C=C/1C [SIROLIMUS],Activity,PBMC [1],Active
same,Activity,PBMC [2],inactive
same,Activity,PBMC [3],15%
same,Activity,[4],Active
same,EC50,[5],0.1 nM
same,EC50,[6],1.3 nM
same,EC50,[7],0.15 nM
same,Activity,[8],0.34
same,Activity,[9],0.66
same,Activity,[10],0.78
same,Activity,[11],0.85
same,Activity,[12],0.92
same,EC50,[13],0.18 nM
same,Activity,PBMC [14],Non-toxic
same,Activity,PBMC [15],Non-toxic
enfuvirtide,EC50,[7],10 nM
same,EC50,[16],2.5 nM
same,Activity,[17],0.23
same,Activity,[18],0.24
same,Activity,[19],0.5
same,Activity,[20],0.57
same,Activity,[21],0.73
same,EC50,[13],12.9 nM
